One data set addresses CYP3A4 (Homo sapiens, UniProt P08684). Briefly: Drug metabolism assessed as unchanged drug level in baculovirus-infected Sf9 cell microsomes expressing human recombinant CYP3A4 at 10 uM after 30 mins by LC-RAM-MS analysis. The data set is classed as ADME. The following applies: read-out: Drug metabolism. The method in brief:
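Microsomes from baculovirus-infected Sf9 cells expressing recombinant human CYP3A4 with CYP450 reductase (50 pmol/mL) incubated in duplicate with 10 µM [14C]BIIB021 (0.5 µCi/mL) in 100 mM potassium phosphate pH 7.4. Reaction started with 1 mM NADPH (final), run 30 min at 37°C with gentle shaking, stopped with ice-cold acetonitrile containing 0.1% formic acid, centrifuged, and supernatant analysed by LC-MS.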

Data set [1] has as its system Liver microsome. Briefly: Drug metabolism in human liver microsomes assessed as CF2246 metabolite formation at 10 uM […] by LC-RAM-MS analysis in presence of anti-CYP1A2 monoclonal antibody. The format is ADME. A digest of the protocol:
(§1)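 All components except substrate and NADPH were preincubated 15 min on ice, then 5 min at 37°C. Substrate and NADPH were added and incubated 60 min at 37°C. Incubations without antibody served as positive controls.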
(Liver microsomes are a subcellular fraction often used to study metabolism.)

Data set [2] in a line: Drug metabolism in human liver cytosol assessed as CF2483 metabolite formation at 10 uM after 30 mins by LC-RAM-MS analysis in presence of aldehyde oxidase inhibitor isovanillin. The following applies: 0.5 h. The format is ADME. A digest of the protocol: (§2)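 Human liver cytosol (1 mg/mL protein) incubated with 10 µM [14C]BIIB021 (0.5 µCi/mL) in 100 mM phosphate buffer, pH 7.4, for 30 min. Reaction quenched with ice-cold acetonitrile, then centrifuged 10 min at 4°C, and supernatant analysed by LC-MS. Where used, inhibitors (isovanillin 100 µM, menadione 100 µM, allopurinol 100 µM, raloxifene 50 µM) were preincubated in cytosol 10 min at 37°C before substrate addition.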

Data set [3] deals with Liver microsome. Briefly: Drug metabolism in human liver microsomes assessed as CF3785 metabolite formation at 10 uM […] by LC-RAM-MS analysis in presence of anti-CYP2D6 monoclonal antibody. The format is ADME. The method in brief:
as §1

Data set [4] in a line: Drug metabolism in human liver cytosol assessed as CF2483 metabolite formation at 10 uM after 30 mins by LC-RAM-MS analysis in presence of aldehyde oxidase inhibitor raloxifene. The following applies: 0.5 h. The data set is classed as ADME. A digest of the protocol:
as §2

Data set [5] concerns Liver microsome. Briefly: Drug metabolism in human liver microsomes assessed as CF3785 metabolite formation at 10 uM […] by LC-RAM-MS analysis in presence of anti-CYP2A6 monoclonal antibody. The data set is classed as ADME. A digest of the protocol: as §1
In data set [6] the test system is Liver microsome. In words: Drug metabolism in human liver microsomes assessed as CF2246 metabolite formation at 10 uM […] by LC-RAM-MS analysis in presence of anti-CYP2C19 monoclonal antibody. The data set is classed as ADME. The method in brief:
as §1

For data set [7], the system named is Liver microsome. In words: Drug metabolism in human liver microsomes assessed as CF2246 metabolite formation at 10 uM […] by LC-RAM-MS analysis in presence of anti-CYP2B6 monoclonal antibody. The format is ADME. A digest of the protocol: as §1
Data set [8] relates to Liver microsome. In words: Drug metabolism in human liver microsomes assessed as CF2246 metabolite formation at 10 uM after […] by LC-RAM-MS analysis in presence of anti-CYP3A4 monoclonal antibody. The format is ADME. A digest of the protocol:
as §1

The test system of data set [9] is Liver microsome. Briefly: Drug metabolism in human liver microsomes assessed as CF3785 metabolite formation at 10 uM […] by LC-RAM-MS analysis in presence of anti-CYP2E1 monoclonal antibody. The format is ADME. The method in brief:
as §1

In data set [10] the test system is Liver microsome. In words: Drug metabolism in human liver microsomes assessed as CF2246 metabolite formation at 10 uM after […] by LC-RAM-MS analysis in presence of anti-CYP2D6 monoclonal antibody. The data set is classed as ADME. A digest of the protocol: as §1
In data set [11] the test system is Liver microsome. In words: Drug metabolism in human liver microsomes assessed as CF2246 metabolite formation at 10 uM after […] by LC-RAM-MS analysis in presence of anti-CYP2E1 monoclonal antibody. The format is ADME. The method in brief: as §1
Data set [12] deals with Liver microsome. In words: Drug metabolism in human liver microsomes assessed as CF3785 metabolite formation at 10 uM […] by LC-RAM-MS analysis in presence of anti-CYP1A2 monoclonal antibody. The data set is classed as ADME. A digest of the protocol:
as §1

Data set [13] is described as follows: Drug metabolism in human liver cytosol assessed as CF2483 metabolite formation at 10 uM after 30 mins by LC-RAM-MS analysis. The data set is classed as ADME, tissue-based. To be noted: 0.5 h. The method in brief: as §2
Data set [14] in a line: Drug metabolism in human liver cytosol assessed as CF2483 metabolite formation at 10 uM after 30 mins by LC-RAM-MS analysis in presence of xanthine oxidase inhibitor allopurinol. The following applies: 0.5 h. The data set is classed as ADME. The method in brief: as §2
The test system of data set [15] is Liver microsome. In words: Drug metabolism in human liver microsomes assessed as CF2246 metabolite formation at 10 uM after […] by LC-RAM-MS analysis in presence of anti-CYP2A6 monoclonal antibody. The format is ADME. A digest of the protocol:
as §1

Data set [16] in a line: Drug metabolism in human liver cytosol assessed as CF2483 metabolite formation at 10 uM after 30 mins by LC-RAM-MS analysis in presence of aldehyde oxidase inhibitor menadione. To be noted: 0.5 h. The format is ADME. A digest of the protocol:
as §2

Data set [17] deals with Liver microsome. In words: Drug metabolism in human liver microsomes assessed as CF3785 metabolite formation at 10 uM […] by LC-RAM-MS analysis in presence of anti-CYP2B6 monoclonal antibody. The data set is classed as ADME. A digest of the protocol:
as §1

Data set [18] deals with Liver microsome. In words: Drug level in human liver microsomes treated with [14C]BIIB021 at 10 uM […] by LC-RAM-MS analysis in presence of anti-CYP1A2 monoclonal antibody. The format is ADME. To be noted: 1.5 h.
For data set [19], the system named is Liver microsome. Briefly: Drug level in human liver microsomes treated with [14C]BIIB021 at 10 uM after 90 mins by LC-RAM-MS analysis in presence of anti-CYP2B6 monoclonal antibody. The format is ADME. The following applies: 1.5 h.
Data set [20] has as its system Liver microsome. Briefly: Drug level in human liver microsomes treated with [14C]BIIB021 at 10 uM after 90 mins by LC-RAM-MS analysis in presence of anti-CYP2A6 monoclonal antibody. The data set is classed as ADME. The following applies: 1.5 h.
Data set [21] has as its system Liver microsome. In words: Drug level in human liver microsomes treated with [14C]BIIB021 at 10 uM […] by LC-RAM-MS analysis in presence of anti-CYP2E1 monoclonal antibody. The format is ADME. To be noted: 1.5 h.
Data set [22] relates to Liver microsome. Briefly: Drug level in human liver microsomes treated with [14C]BIIB021 at 10 uM after 90 mins by LC-RAM-MS analysis in presence of anti-CYP2D6 monoclonal antibody. The format is ADME. To be noted: 1.5 h.
Data set [23] is described as follows: Drug level in human liver cytosol treated with [14C]BIIB021 at 10 uM after 30 mins by LC-RAM-MS analysis. The format is ADME, tissue-based. To be noted: 0.5 h. A digest of the protocol: as §2
Data set [24] in a line: Drug level in human liver cytosol treated with [14C]BIIB021 at 10 uM after 30 mins by LC-RAM-MS analysis in presence of xanthine oxidase inhibitor allopurinol. The format is ADME, tissue-based. To be noted: 0.5 h. A digest of the protocol:
as §2

Data set [25] concerns Liver microsome. In words: Drug level in human liver microsomes treated with [14C]BIIB021 at 10 uM […] by LC-RAM-MS analysis in presence of anti-CYP2C19 monoclonal antibody. To be noted: 1.5 h. The format is ADME.
Data set [26] relates to Liver microsome. Briefly: Drug level in human liver microsomes treated with [14C]BIIB021 at 10 uM after 90 mins by LC-RAM-MS analysis in presence of anti-CYP3A4 monoclonal antibody. To be noted: 1.5 h. The data set is classed as ADME.

From ChEMBL document CHEMBL3526132, “In vitro metabolism of BIIB021, an inhibitor of heat shock protein 90, in liver microsomes and hepatocytes of rats, dogs, and humans and recombinant human cytochrome P450 isoforms” (Drug Metab Dispos, 2012) come the findings set out here.

Chain of CYP3A4 (P08684 whole entry): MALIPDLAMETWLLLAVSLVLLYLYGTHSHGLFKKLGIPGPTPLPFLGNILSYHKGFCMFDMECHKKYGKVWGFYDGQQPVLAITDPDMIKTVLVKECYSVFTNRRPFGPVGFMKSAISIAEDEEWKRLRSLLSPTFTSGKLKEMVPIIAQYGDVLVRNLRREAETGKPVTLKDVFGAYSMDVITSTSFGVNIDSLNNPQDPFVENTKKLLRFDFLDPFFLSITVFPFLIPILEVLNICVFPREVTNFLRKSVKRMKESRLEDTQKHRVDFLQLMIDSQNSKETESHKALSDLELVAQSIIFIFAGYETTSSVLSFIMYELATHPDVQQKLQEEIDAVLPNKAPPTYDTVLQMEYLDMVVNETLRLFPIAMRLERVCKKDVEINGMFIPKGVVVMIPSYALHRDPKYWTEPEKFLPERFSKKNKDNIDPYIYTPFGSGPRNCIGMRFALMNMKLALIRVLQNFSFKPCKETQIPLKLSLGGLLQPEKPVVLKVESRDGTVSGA

Regarding `COc1c(C)cnc(Cn2[14cH]nc3c(Cl)nc(N)nc32)c1C`, on CYP3A4, the remaining at 0.5 h, 10 µM turned out to be 70%. The Drug metabolism entry with Liver microsome [1] is on record as “metabolite_detected”; in data set [2], “metabolite_not_detected”; in the data set with Liver microsome [3], “metabolite_detected”; in data set [4] it was “metabolite_not_detected”; in the data set on Liver microsome [5], “metabolite_detected”; with Liver microsome [6], “metabolite_detected”. The Drug metabolism entry in the data set on Liver microsome [7], in the data set on Liver microsome [8], in the data set with Liver microsome [9], in the data set with Liver microsome [10], in the data set on Liver microsome [11] and with Liver microsome [12] was “metabolite_detected” each time. Moreover, the Drug metabolism entry in data set [13] is reported as “metabolite_detected”; in data set [14], “metabolite_detected”; in the data set on Liver microsome [15], “metabolite_detected”; in [16] it was “metabolite_not_detected”; with Liver microsome [17] it was “metabolite_detected”.
Regarding `COc1c(CO)cnc(Cn2cnc3c(Cl)nc(N)nc32)c1C`, the Drug metabolism entry in the data set with Liver microsome [18], in the data set on Liver microsome [19], with Liver microsome [20], in the data set on Liver microsome [21] and in the data set with Liver microsome [22] was “metabolite_detected” in each case.
Take `COc1c(C)cnc(Cn2c(O)nc3c(Cl)nc(N)nc32)c1C`: the Drug metabolism result in [23] and in data set [24] was “metabolite_detected” throughout.
For the compound `Cc1cnc(Cn2cnc3c(Cl)nc(N)nc32)c(C)c1O`, the Drug metabolism result in the data set with Liver microsome [18], in the data set on Liver microsome [19], in the data set with Liver microsome [20], in the data set on Liver microsome [21], with Liver microsome [25] and in the data set with Liver microsome [22] was “metabolite_detected” in each case. Also, the Drug metabolism result in the data set on Liver microsome [26] is “metabolite_detected”.
